Published values of several laboratories.
Lines come from different studies, so protocols differ.
Observed: cell growth or viability

Structure (SMILES) | cell line | test | conditions | quantity | result
N.N.[Cl][Pt][Cl] | A-431 | MTT | 24 h, dark | IC50 | 40.1 µM
CCCc1cc(=O)n2nc(NCc3c(F)cc(Cl)cc3F)c(C#N)c2[nH]1 | HCC33 | ATP luminescence | 72 h | IC50 | > 50 µM
CC[C@@]1(OC(=O)[C@@H](N)CCSC)C(=O)OCc2c1cc1n(c2=O)Cc2cc3cc4c(cc3nc2-1)OCO4 | HepG2 | MTT |  | IC50 | 0.113 µM
CC1=C(O)C(=O)C=C2C1=CC=C1[C@@]2(C)CC[C@@]2(C)[C@@H]3C[C@](C)(C(=O)O)CC[C@]3(C)CC[C@]12C | HepG2 | MTT | 20 µM | inhibition | 92%
COc1cc(OC)c(/C=C/S(=O)(=O)Nc2ccc(OC)c(N)c2)c(OC)c1 | RF1 | trypan blue | 96 h | IC50 | 0.004 µM
O=c1ccc2ccc3occc3c2o1 | HepG2 | WST-1 | 48 h | IC50 | 13.8 µM
CC[C@H](C)[C@H](N)C(=O)O[C@]1(CC)C(=O)OCc2c1cc1n(c2=O)Cc2cc3cc4c(cc3nc2-1)OCO4 | HepG2 | MTT |  | IC50 | 0.098 µM
CCOC(=O)C1=C(N)N(c2ccc(C(=O)OCC)cc2)C(O)=C(C#N)C12C(=O)Nc1ccccc12 (stereo not shown) | HepG2 | MTT | 25 µM, 24 h | viability | 26.3%
CC[C@@]1(O)C(=O)OCc2c1cc1n(c2=O)Cc2cc3cc4c(cc3nc2-1)OCO4 | HepG2 | MTT | 72 h | IC50 | 0.022 µM
N.N.[Cl][Pt][Cl] | Huh-7 | MTT | 20 µM | inhibition | 76.4%
C=CC(=O)Nc1cc(Nc2nccc(-c3cn(C)c4ccccc34)n2)c(OC)cc1N(C)CCN(C)C | NCI-H292 | ATP luminescence | 72 h | GI50 | 3.75 µM
CC[C@@]1(OC(=O)[C@@H](N)C(C)C)C(=O)OCc2c1cc1n(c2=O)Cc2cc3cc4c(cc3nc2-1)OCO4 | HepG2 | MTT |  | IC50 | 0.087 µM
N.N.O=C([O-])C1(C(=O)[O-])CCC1.[Pt+2] | PNT2 | MTT | 96 h | IC50 | 27 µM
